{"data": "Assay results pooled from the literature", "target": "Mitogen-activated protein kinase 15 (MAPK15, Homo sapiens, UniProt Q8TD08)", "One construct used (Q8TD08 1-544)": "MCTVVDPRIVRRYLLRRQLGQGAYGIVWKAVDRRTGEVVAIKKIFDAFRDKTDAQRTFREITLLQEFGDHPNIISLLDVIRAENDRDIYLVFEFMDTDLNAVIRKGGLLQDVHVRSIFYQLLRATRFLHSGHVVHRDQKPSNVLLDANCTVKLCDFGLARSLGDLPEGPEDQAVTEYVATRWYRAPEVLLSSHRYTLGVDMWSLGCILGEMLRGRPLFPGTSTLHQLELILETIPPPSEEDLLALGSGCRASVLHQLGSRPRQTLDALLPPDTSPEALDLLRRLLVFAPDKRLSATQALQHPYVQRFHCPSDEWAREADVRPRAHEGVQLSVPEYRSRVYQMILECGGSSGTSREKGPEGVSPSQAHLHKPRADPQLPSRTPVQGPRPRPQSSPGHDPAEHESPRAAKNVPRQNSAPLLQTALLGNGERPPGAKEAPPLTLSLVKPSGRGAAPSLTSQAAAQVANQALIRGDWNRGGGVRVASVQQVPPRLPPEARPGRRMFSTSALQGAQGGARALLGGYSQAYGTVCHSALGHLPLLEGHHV", "note": "Each line is one published result; the experiments were not run side by side."}
{"SMILES": "COc1ccnn2ncc(-c3ccnc(N(C)C)n3)c12", "test": "binding", "conditions": "1 µM", "remaining binding": "91%"}
{"SMILES": "COc1ncc2cc3ccccc3nc2c1C#N", "test": "cell-free assay, competition with immobilised ligand", "conditions": "5 µM", "remaining binding": "91%"}
{"SMILES": "c1cncc(-c2cccc(Nc3nccc(NC4CCCCC4)n3)c2)c1", "test": "binding, competition with immobilised ligand", "conditions": "10 µM", "remaining binding": "62%"}
{"SMILES": "C[C@H](NC(=O)c1cnc2n1[C@](C)(Cc1ccc(C#N)cc1)C(=O)N2c1cc(Cl)c(F)c(Cl)c1)C(=O)NC1(c2ccccn2)CC1", "test": "cell-free assay, competition with immobilised ligand", "conditions": "1 µM", "remaining binding": "100%"}
{"SMILES": "O=C(NCCCN1CCOCC1)c1ccc(Nc2nccc(-c3cc4ccccc4s3)n2)cc1", "test": "binding, competition with immobilised ligand", "conditions": "1 µM", "remaining binding": "10%"}
{"SMILES": "C[C@H]1CCN(c2nccc(-c3cnn4ncccc34)n2)C1", "test": "binding", "conditions": "1 µM", "remaining binding": "74%"}
{"SMILES": "O=C(Nc1c[nH]nc1C(=O)NC1CCNCC1)c1cc(F)cc(F)c1", "test": "binding, competition with immobilised ligand", "conditions": "1 µM", "remaining binding": "75%"}
{"SMILES": "F[C@@H]1CCN(c2nccc(-c3cnn4ncccc34)n2)C1", "test": "binding", "conditions": "1 µM", "remaining binding": "66%"}
{"SMILES": "O=C(c1ccc(Nc2ncc(Cl)c(-c3ccc(Cl)s3)n2)cc1)N1CCC(N2CCCC2)CC1", "test": "binding, competition with immobilised ligand", "conditions": "1 µM", "remaining binding": "3.8%"}
{"SMILES": "O=C(O)c1cc(-c2ccc(C3CCNCC3)cc2)c2ccc(-c3ccc(C(F)(F)F)cc3)cc2c1", "test": "cell-free assay, competition with immobilised ligand", "conditions": "1 µM", "remaining binding": "100%"}
{"SMILES": "Nc1ncc2c(n1)-c1c([nH]c3ccc(C#CC4CC4)cc13)CCCC2", "test": "binding, competition with immobilised ligand", "conditions": "1 µM", "remaining binding": "100%"}
{"SMILES": "CNC(=O)[C@@H]1CC[C@@H](n2c(-c3ccc4cnccc4c3)nc3ccc(C(=O)NCc4cccc(C(N)=O)c4)cc32)C1", "test": "binding, competition with immobilised ligand", "conditions": "1 µM", "remaining binding": "95%"}
{"SMILES": "Cc1noc([C@H]2C[C@@H](c3ccc(C(F)(F)F)cc3)CN(C(=O)N3CCS(=O)(=O)C3)C2)n1", "test": "cell-free assay, competition with immobilised ligand", "conditions": "1 µM", "remaining binding": "100%"}
{"SMILES": "FC(F)(F)Oc1cccc(-c2cnc3ccc(-c4ccncc4)nn23)c1", "test": "cell-free assay, competition with immobilised ligand", "conditions": "5 µM", "remaining binding": "48%"}
{"SMILES": "CC1=C(C#N)C(c2ccc3c(c2)c(NC(=O)c2ccccc2C)nn3C)C(C#N)=C(C)N1", "test": "cell-free assay, competition with immobilised ligand", "conditions": "1 µM", "remaining binding": "89%"}
{"SMILES": "Cc1cnn2ncc(-c3ccnc(N(C)C)n3)c2c1", "test": "binding", "conditions": "1 µM", "remaining binding": "83%"}
{"SMILES": "COc1ccc2cc(OCC3(C(=O)O)CN(C(=O)c4ccc(F)cc4)C3)ccc2c1", "test": "cell-free assay, competition with immobilised ligand", "conditions": "1 µM", "remaining binding": "74%"}
{"SMILES": "N[C@H]1CCN(c2nccc(-c3cnn4ncccc34)n2)C1", "test": "binding", "conditions": "1 µM", "remaining binding": "93%"}
{"SMILES": "CS(=O)(=O)N1CCCC(NC(=O)[C@H](CCC2CCCCC2)NC(=O)c2ccc(CNC(=O)c3cnc4ccccn34)cc2)C1 (stereo partly shown)", "test": "cell-free assay, competition with immobilised ligand", "conditions": "0.1 µM", "remaining binding": "100%"}
{"SMILES": "Cc1cnc(Nc2ccc(C(=O)N3CCC(N4CCCC4)CC3)cc2)nc1-c1cc2ccccc2s1", "test": "binding, competition with immobilised ligand", "conditions": "1 µM", "remaining binding": "33%"}
{"SMILES": "c1cnn2ncc(-c3ccnc(N4CCC45COC5)n3)c2c1", "test": "binding", "conditions": "1 µM", "remaining binding": "71%"}
{"SMILES": "CO[C@@H](C)c1c(Nc2ccc([C@H](N(C)C(=O)C3CCS(=O)(=O)CC3)C(F)(F)F)cc2)cnc2cc(Cl)nn12", "test": "cell-free assay, competition with immobilised ligand", "conditions": "1 µM", "remaining binding": "87%"}
